Data reported in the RNAGym collection of RNA variant scans (doi:10.1126/science.aae0568).
This sample holds only a part of the variants without activity.

B1: tRNA (parent)
chain: GUUCCGUUGGCGUAAUGGUAACGCGUCUCCCUCCUAAGGAGAAGACUGCGGGUUCGAGUCCCGUACGGAACG

Variants of: B1
Assay: yeast fitness relative to wild type (ratio to wild type); higher = fitter; tRNA-Arg(CCU), competitive growth, 37 C, YPD
Summary of the method: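 Gene amplicons from the start population and from each of six end populations were read by 100-nucleotide paired-end sequencing. Those end populations came from pooled Saccharomyces cerevisiae strains carrying tRNA-Arg(CCU) gene variants at the native locus, competed in YPD at 37°C for 24 hours. Fitness relative to wild type was worked out from changes in genotype frequencies. Genotypes needed ≥ 100 starting reads, and estimates < 0.5 were set to 0.5.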

Row | Variant | yeast fitness
1 | A15C C30U A42U C49G | ≤ 0.5
2 | U3A U47A | 0.744
3 | A21C U64C | 0.835
4 | U7A C27U C46G | 0.691
5 | C11G U16A C22U U28A C31A A42C A45U G51A U64A | ≤ 0.5
6 | G6A G58A | 0.902
7 | A21U U32G | 0.808
8 | C5G U32A C34U | ≤ 0.5
9 | A21G U32G G41C | ≤ 0.5
10 | C24A C27A U28A | 0.53
11 | G9C U13A G25A A40C C66U | ≤ 0.5
12 | U3C A43U A45G | 0.567
13 | G56A G58A | 0.907
14 | G23A C33G C46G C66A | 0.529
15 | C27G G56A A65G | 0.535
16 | A20U A21G C31U | 0.609
17 | C5G C27U G41C U53C | ≤ 0.5
18 | C5G G12C G18A C24U C29U A36G A45C A69C | ≤ 0.5
19 | C27A U54C | 0.991
20 | A21G C27A C34G G38A G63C | ≤ 0.5
21 | U13C A69C | 0.995
22 | U26C C30G C61U A70G | 0.689
23 | G9A G23A C27A | ≤ 0.5
24 | C4G C29A C33G A45C G67C | ≤ 0.5

Row | Variant | yeast fitness
25 | A21C C30U G38A | ≤ 0.5
26 | G12C A42G | 0.902
27 | G12A A42G A69U | 0.688
28 | C5U A14C C46A | 0.548
29 | C27G C62G | 0.695
30 | C4A G17C A20U C22U | ≤ 0.5
31 | C5A G25C C30U | 0.576
32 | U2C U35A C55A | ≤ 0.5
33 | G25A C27G C60A A70U | ≤ 0.5
34 | A21C U35C A65G | 0.583
35 | U26A A65U | 0.829
36 | C11G A14C G18C C29G C49U A65C | ≤ 0.5
37 | U13C C29G A36G G41A G48C | ≤ 0.5
38 | A36G C61A | 0.766
39 | A36G G44U | 0.711
40 | A21G C27U A37U A45U C62G | ≤ 0.5
41 | G51U A57G | 0.642
42 | A15U C22G G48C G63C A70C | ≤ 0.5
43 | G44C C55A | 0.548
44 | G9A G25C C60G | ≤ 0.5
45 | G12A A21G C34U | ≤ 0.5
46 | G9C C34A | 0.536
47 | C30A C46G G51A | 0.593
48 | C5G U32A C62G | ≤ 0.5

Row | Variant | yeast fitness
49 | U3A C24U A40U G50C A70U | ≤ 0.5
50 | C5A A21U C24U C27G C55U | ≤ 0.5
51 | C4G A40G A45U | ≤ 0.5
52 | G17A C34U G38A | 0.581
53 | A57U C60A | 0.54
54 | C27G A40G G51A | 0.541
55 | C5A C22G C29G C31G | 0.627
56 | C5G A20U C31G | ≤ 0.5
57 | A42C A43C A69U | 0.819
58 | C11A G41A G56A C62A | ≤ 0.5
59 | A37U A40U G67C | 0.563
60 | A42U G67U | 0.813
61 | U3A A69C | 0.919
62 | G39C G44C C46U A70U | ≤ 0.5
63 | C11G G48A G63A A65C | ≤ 0.5
64 | A37U A42U C66A A69C | 0.572
65 | G12C U35G A69C | 0.571
66 | C5U A21U A57U C60A G68C | 0.566
67 | U16A A20U C24G C33G A65G C66A | ≤ 0.5
68 | G9C G23C A57C | ≤ 0.5
69 | C5U C24A G41A A69C | ≤ 0.5
70 | C11U A36U G48C U54C | ≤ 0.5
71 | A14G A57U | 0.563
72 | U2A C11U G58C | 0.678

Row | Variant | yeast fitness
73 | A36C | 0.705
74 | G9C G23A C34U | 0.655
75 | C5U G51A A57U | ≤ 0.5
76 | G6A G9A C11G C24G U32A G52C | ≤ 0.5
77 | C27U A36U G38C A43C | ≤ 0.5
78 | U13C A36U G51C | ≤ 0.5
79 | C5U U7G C34G G44A U59G G68U | ≤ 0.5
80 | G6A A37U | 0.64
81 | U32C A40U C46A A65U | 0.589
82 | G10U C11G C24U C34U C46A | ≤ 0.5
83 | U3A G48C C55A C66G G67C | ≤ 0.5
84 | U13C A40G C62G | ≤ 0.5
85 | U13C C22U C27U A37C G67A | ≤ 0.5
86 | A14U A21C A36C C49A C66G | ≤ 0.5
87 | G50U C62U A69C | 0.661
88 | G12C A40C C46U C49A U64A | ≤ 0.5
89 | C22G U47G | 0.597
90 | U26C A36C G56C | 0.633
91 | A15G A42G | 0.929
92 | C24G C33U A43G | ≤ 0.5
93 | G9A C22A U47G C55A U64C G67A | ≤ 0.5
94 | C22U U35C A69C | 0.565
95 | G10C U47A A57C | ≤ 0.5
96 | U2G U3A C5U U7C U8A A20C U35C A37U A57C | 0.565

Row | Variant | yeast fitness
97 | C11U C31U C66U | 0.742
98 | U13G A20U U59A C66U | ≤ 0.5
99 | C30G C34U C49G C55U | ≤ 0.5
100 | A20C C27U U59G | 0.582
101 | U32A A45C G48A | 0.509
102 | U2G A21C A45G | 0.54
103 | C5U A20C A69U | 0.771
104 | A20G U35G | 0.708
105 | C27G C29A G52C | ≤ 0.5
106 | U2A C5U U47A G52A | ≤ 0.5
107 | G38A C61U | 0.931
108 | C4G A15G G23A C34G G68A | ≤ 0.5
109 | G6A U13G U28G | 0.511
110 | C11G A43U | 0.726
111 | C11G A43G | 0.641
112 | U16C | 1.01
113 | G6C C34G G38A | ≤ 0.5
114 | U7C A37C A40C A45U A57C A70U | 0.555
115 | C4G C22A C66U | ≤ 0.5
116 | C11A G56A | 0.739
117 | U16G U28C G51A C55G | ≤ 0.5
118 | U7C U16A G41C U54C C66U | ≤ 0.5
119 | C4G G9C C22A A69U | 0.525
120 | A14U C29G C34G | ≤ 0.5

Row | Variant | yeast fitness
121 | C4A C24A G41C G51C | ≤ 0.5
122 | C27G A36G G63C C66U | ≤ 0.5
123 | C11U C29A A57U C62U A70U | ≤ 0.5
124 | C4A U16C G17A | 0.567
125 | U7A U8A G10C C27G C34G | 0.564
126 | C29U C33A C34U C46G G52C | ≤ 0.5
127 | U8C A37G G38C | ≤ 0.5
128 | U3A A36U U53G | 0.619
129 | C4U U19C C31A G41C | 0.53
130 | G9A C24U G38A G48C | ≤ 0.5
131 | C49G A57C | 0.656
132 | U3A C60U C66G | 0.658
133 | A21G A42C C66A | ≤ 0.5
134 | A20U C34G G38C G50C C60A A70C | ≤ 0.5
135 | U26G U35C | 0.657
136 | C29U G38C A69U | 0.581
137 | C30U A37G | 0.656
138 | G6C U26C A37U A43U | ≤ 0.5
139 | C29G A57U C60A | ≤ 0.5
140 | C5A C33G C34A A40C | 0.567
141 | C11G C33G A57U | ≤ 0.5
142 | A14C A36G A42C | 0.533
143 | C5G G17C U47A C55A | 0.516
144 | G6A G10C C29U | ≤ 0.5

Row | Variant | yeast fitness
145 | C24U A36U A37G A40C | ≤ 0.5
146 | A40C A45G | 1
147 | G12A U19A A20U A36U | ≤ 0.5
148 | U8G G9C C33A G68A | ≤ 0.5
149 | A36U C46A C66A | ≤ 0.5
150 | C24A C31A A43U C55U | 0.674
151 | G48A G58C | 0.979
152 | C5G U19G A36U G56C A65C | ≤ 0.5
153 | C4G G10A C27G A45U C49G C55A | 0.617
154 | A14C U47C C55U G68C | ≤ 0.5
155 | U32G C46A | 0.667
156 | U3C A20C G23C G56C A65C G68A | ≤ 0.5
157 | A45C A57G A70C | 0.764
158 | G41A A69C | 0.801
159 | G9C C22U C33G A43U A45U C46G U54A A65U | 0.67
160 | C11U U28C A40C G50C A70C | ≤ 0.5
161 | G17A U26A C62U | 0.614
162 | C11G C33A G50C | ≤ 0.5
163 | U13C U47A G68A | ≤ 0.5
164 | C27U C31G | 0.713
165 | C27G C55U | ≤ 0.5
166 | U7C U19A C29A | ≤ 0.5
167 | G9A U28G A40C A42G A69C | 0.963
